proCasp7 act: counter-screen: procaspase-7 (human) activation; activation, % at 8.5 µM; 330,000 compounds, 0.093% hits; recombinant procaspase-7, Ac-DEVD-pNA absorbance 405 nm; D23A/D198A/D206A triple mutant, cannot self-cleave; scale: DMSO 0, 5 µM enzyme 100;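 active means percent activation above the screen-wide mean plus 3 SD, cut at about 25% in these data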
Target sequence (P55210 whole entry D23A/D198A/D206A): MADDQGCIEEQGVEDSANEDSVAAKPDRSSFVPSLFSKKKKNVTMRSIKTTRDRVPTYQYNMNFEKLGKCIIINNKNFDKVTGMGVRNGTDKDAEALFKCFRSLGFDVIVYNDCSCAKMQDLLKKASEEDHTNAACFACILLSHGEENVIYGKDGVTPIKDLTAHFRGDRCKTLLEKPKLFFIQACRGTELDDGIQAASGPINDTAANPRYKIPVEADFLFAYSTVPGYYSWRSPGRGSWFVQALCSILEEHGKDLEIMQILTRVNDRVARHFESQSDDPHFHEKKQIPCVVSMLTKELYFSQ
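Assay system: Uncleavable procaspase-7 mutant enzyme | Input: 2 µM procaspase-7 mutant as dispensed | Timing: 1 h compound preincubation, 2 h substrate cleavage, 25 °C | Repeats: One well per compound | Control set: DMSO wells as 0%, DMSO with 5 µM added PC-7 as 100% | Technique: Epi-absorbance of released pNA at 405 nm, two timepoints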
HGIII-sPLA2 inh: Inhibits HGIII-sPLA2 liposome hydrolysis, primary screen; Q9NZ20; 370,000 compounds, 0.56% hits; inhibition, % at 12.2 µM; QFRET BODIPY PC-A2 liposome hydrolysis, fluorescence;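 active means inhibition above mean plus 3 SD of compounds lying within the high and low control bounds, cut at about 19% in these data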
PLCb3 inh: PLC-beta3 (human) inhibition, primary screen | inhibition, % at 12.2 µM | Purified PLC-beta3, fluorogenic substrate, fluorescence | AID 720704 | Q01970 | 370,000 compounds, 0.18% hits; in the data active means inhibition above about 11%
procasp3 activ: procaspase-3 (human) activation | P42574 | recombinant procaspase-3 D3A, Ac-DEVD-pNA absorbance 405 nm | activation, % at 8.5 µM | 330,000 compounds, 0.11% hits | AID 463141;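 active means activation above the mean of all tested compounds plus 3 SD, cut at about 21% in these data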
Target sequence (P42574 whole entry D9A/D28A/D175A): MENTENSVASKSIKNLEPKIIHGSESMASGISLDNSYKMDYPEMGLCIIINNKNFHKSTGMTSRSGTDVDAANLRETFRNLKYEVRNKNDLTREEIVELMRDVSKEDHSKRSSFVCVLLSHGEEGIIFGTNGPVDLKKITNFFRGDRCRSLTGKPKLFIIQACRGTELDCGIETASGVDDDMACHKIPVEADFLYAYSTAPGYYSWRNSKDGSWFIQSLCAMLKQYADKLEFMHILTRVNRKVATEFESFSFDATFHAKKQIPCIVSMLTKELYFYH
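Assay system – Procaspase-3 D3A mutant · Benchmarks – DMSO low control, extra-enzyme high control · Technique – 405 nm absorbance of p-nitroaniline, reads at 0 and 120 min · Doses – 8.5 µM nominal · Measure – % activation between DMSO and enzyme-spiked controls · Also added – Ac-DEVD-pNA chromogenic peptide substrate · Schedule – 1 h compound preincubation, 2 h substrate hydrolysis at 25 °C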
PLCg1 inh: blocks human PLC-gamma1 enzyme activity; P19174; purified PLC-gamma1, fluorogenic substrate, fluorescence; inhibition, % at 12.2 µM; 370,000 compounds, 0.84% hits; AID 720700
Arrestin-AP2 inh: inhibitors of human beta-arrestin and AP2 interaction. FITC-arrestin peptide / GST-AP2 beads, flow cytometry; AP2 beta2 appendage carries R879A mutation. inhibition, % at 10 µM. 340,000 compounds, 0.31% hits. AID 504490;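 active means inhibition above a set limit, near 3 SD of compounds lacking own fluorescence, cut at about 54% in these data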
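System: GST-AP2 R879A glutathione beads. Medium: PBS with 0.05% Tween 20 and 0.1% BSA. Also added: FITC-arrestin peptide, 50 nM. Incubation: 12 min plus 1 h, RT. Measured by: high-throughput flow cytometry of beads, ex 488, em 535 nm. Evaluation: percent drop in bead-associated FITC signal.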
PLCg1 ctr: PLC-gamma1 inhibition, counter-screen for PLC-beta3 hits; inhibition, % at 12.3 µM; purified PLC-gamma1, fluorogenic substrate, fluorescence; AID 743258; 3,300 compounds, 3.1% hits; shares compounds with PLCg1 inh
PLCbeta3 conf: confirmation of human PLC-beta3 inhibitors | shares compounds with PLCg1 inh | purified PLC-beta3, fluorogenic substrate fluorescence | inhibition, % at 12.3 µM | 3,300 compounds, 1% hits | AID 743261; in the data active means inhibition above about 11%
Each line names hits and unclear results; the compound was inactive in the other large screens (follow-up assays come after a bar, where shown). Rows were chosen to be rich in hits. Some 1.9% of all compounds tested hit in one or more screens of this group. Unless noted, no stated cut-off is given here; in the data, active means inhibition above about 9.5%; inactive means the rest.

CCCCNC(=S)NNC(=O)c1sccc1C	none (no result: HGIII-sPLA2 inh, PLCb3 inh, PLCg1 inh)
Cc1ccccc1C(=O)NC(=S)N(C)CCc1ccccn1	none
O=C(O)C1CCCCN1C(=O)c1ccc(S(=O)(=O)N2CCCC2)cc1 (stereo not drawn)	PLCg1 inh 9.7 (no result: proCasp7 act, procasp3 activ) | PLCg1 ctr inactive | PLCbeta3 conf inactive
CC(/C=C/C(=O)c1ccc(C)cc1)=C\c1ccccc1	PLCg1 inh 10 | PLCg1 ctr inactive | PLCbeta3 conf inactive
CCc1ccc(C2c3[nH]c4ccccc4c3CCN2C(=O)c2cc(C)nn2C)cc1 (stereo not drawn)	PLCg1 inh 10 | PLCg1 ctr inactive | PLCbeta3 conf inactive
O=C(c1ccncc1)N1CCCC(N2CCN(c3ccc(F)cc3)CC2)C1 (stereo not drawn)	PLCg1 inh 10.7 | PLCg1 ctr inactive | PLCbeta3 conf inactive
C=C1C(=O)N(C)CCC1C(CC)C(=O)OC (stereo not drawn)	none (no result: proCasp7 act, procasp3 activ, Arrestin-AP2 inh)
O=C(NCc1ccccc1)C(=O)NCC(c1ccco1)N1CCOCC1 (stereo not drawn)	none (no result: HGIII-sPLA2 inh, PLCb3 inh, PLCg1 inh)
COC(=O)C1=C(NC(=O)COc2ccc3ccccc3c2)CCS1	none
CN(c1ccc(F)cc1)S(=O)(=O)c1ccc(Cl)c(C(=O)Nc2ccncc2)c1	none
CC(C)N1CCN(c2ccc(OC[C@H]3CO[C@](Cn4cncn4)(c4ccc(Cl)cc4Cl)O3)cc2)CC1	none
O=S1(=O)CCOC[C@H](Cc2ccccc2)N1Cc1cccc(C(F)(F)F)c1	none
Cc1cc(C(=O)NNC(=S)NCC(C)C)cs1	PLCb3 inh 13 | PLCg1 ctr inactive | PLCbeta3 conf 14
CCCCCCN1CCN(C2CN(Cc3cn(Cc4ccc(C)cc4)nn3)S(=O)(=O)C2)CC1 (stereo not drawn)	PLCg1 inh 14.5 (no result: proCasp7 act, procasp3 activ, Arrestin-AP2 inh) | PLCg1 ctr inactive | PLCbeta3 conf inactive
O=C(Nc1ccc(F)c(Cl)c1)c1cc(C2CCCN(S(=O)(=O)c3cccc4cccnc34)C2)on1 (stereo not drawn)	PLCb3 inh 11.2 (no result: proCasp7 act, procasp3 activ, Arrestin-AP2 inh) | PLCg1 ctr inactive | PLCbeta3 conf inactive
CN(C)CC(=O)N[C@H]1C[C@@H]2O[C@@H](CO)CC[C@@H]2O[C@@H]1CCc1ccc(-c2ccc(F)cc2)cc1	none (no result: proCasp7 act, procasp3 activ, Arrestin-AP2 inh)
O=C(CSc1nnc(COc2ccc(Cl)cc2)n1Cc1ccco1)Nc1ccc(OCc2ccccc2)cc1	none (no result: proCasp7 act, procasp3 activ, Arrestin-AP2 inh)
COc1ccccc1NC(=O)COc1ccc(/C=N/NC(=O)CSCc2ccc(Cl)cc2)cc1	PLCg1 inh 9.5 | PLCg1 ctr inactive | PLCbeta3 conf inactive
COc1ccc(C(=O)NCC2CCCN2S(=O)(=O)c2ccccc2)cc1OC (stereo not drawn)	PLCg1 inh 9.5 (no result: proCasp7 act, procasp3 activ, Arrestin-AP2 inh) | PLCg1 ctr inactive | PLCbeta3 conf inactive
O=C(Nc1ccccc1C(F)(F)F)OCCCN1CCC2(CCC(c3ccccc3)CC2)C1=O (stereo not drawn)	none (no result: proCasp7 act, procasp3 activ, Arrestin-AP2 inh)
CCOc1ccc(NC(=O)CC2SC(=O)N(c3ccccc3)C2=O)cc1 (stereo not drawn)	PLCg1 inh 9.9 | PLCg1 ctr inactive | PLCbeta3 conf inactive
COc1ccc(-c2nnc(SCC(=O)Nc3ccc4cn[nH]c4c3)n2Cc2ccco2)cc1	none (no result: proCasp7 act, procasp3 activ, Arrestin-AP2 inh)
Cc1ccc(NC(=O)CSc2nnc(C3CCCCC3)n2N)cc1F	PLCg1 inh 13 | PLCg1 ctr inactive | PLCbeta3 conf inactive
Cc1oc(C)c(C(N)=O)c1C(N)=O	PLCb3 inh 11 | PLCg1 ctr inactive | PLCbeta3 conf inactive
Cc1c(NS(=O)(=O)c2cccc(C(=O)N3CCC(C)CC3)c2)c(=O)n(-c2ccccc2)n1C	none
COc1ccc(CSc2nnc(C)n2N)cc1[N+](=O)[O-]	PLCg1 inh 10 | PLCg1 ctr inactive | PLCbeta3 conf inactive
CCOC(=O)CC(C)(C)/C(C)=N/Nc1ccc([N+](=O)[O-])cc1[N+](=O)[O-]	none
CCn1c(SCC(=O)c2ccccc2)nc2c(c1=O)SC(C)C2 (stereo not drawn)	PLCg1 inh 11 | PLCg1 ctr inactive | PLCbeta3 conf inactive
CCOc1ccccc1NC(=O)Nc1ccncc1	PLCg1 inh 9.8 | PLCg1 ctr inactive | PLCbeta3 conf inactive
COc1ccc(C[C@H]2CN3C(=NC[C@@H]3C(C)C)N2CCNC(=O)CCC2CCCCC2)cc1	none
COC(=O)CC1CCc2cc(C)cc(C(=O)CC(C)C)c2O1 (stereo not drawn)	none (no result: proCasp7 act, procasp3 activ, Arrestin-AP2 inh)
Cc1occc1-c1nnc(SCC(=O)Nc2ccccc2)n1CCc1ccccc1	none
Cc1cccnc1NC(=O)c1cccc(S(=O)(=O)N2CCCc3ccccc32)c1	none
CC(=O)NCC(=O)OCN1C(=O)c2ccccc2C1=O	PLCg1 inh 10.4 | PLCg1 ctr inactive | PLCbeta3 conf inactive
C=CCC12C=C(OC)C(=O)C(C1=O)C(c1ccc(OC)cc1)C2C (stereo not drawn)	none (no result: proCasp7 act, procasp3 activ, Arrestin-AP2 inh)
N#Cc1ccc2nc(-c3ccc(CN4CCC(c5nc6ccccc6[nH]5)CC4)cc3)c(-c3ccccc3)nc2c1	none (no result: proCasp7 act, procasp3 activ, Arrestin-AP2 inh)
CC(C)(C)C(=O)OC12CCCN(C1)/C(=C/c1cccnc1)C2 (stereo not drawn)	none (no result: proCasp7 act, procasp3 activ, Arrestin-AP2 inh)
Cc1cc(C(=O)NNC(=S)NCc2ccccc2)cs1	PLCb3 inh 13 | PLCg1 ctr inactive | PLCbeta3 conf inactive
COc1nc(OC)nc(N2CCC(C(=O)N(C)Cc3ccccc3F)CC2)n1	none (no result: proCasp7 act, procasp3 activ, Arrestin-AP2 inh)
COc1cccc(-c2csc(NC(=O)Nc3ccccc3)n2)c1	PLCg1 inh 12 | PLCg1 ctr inactive | PLCbeta3 conf inactive
CCOc1ccc(/C=N/NC(=O)Cc2csc(Nc3cccc(C(F)(F)F)c3)n2)c(OCC)c1	none
O=C(Nc1cccc(F)c1)C1CCN(c2nnnn2-c2ccccc2)CC1	none
Cc1ccc(-c2nn(CC(=O)N3CCOCC3)c(=O)c3ccccc23)cc1S(=O)(=O)N(C)C	PLCg1 inh 10 | PLCg1 ctr inactive | PLCbeta3 conf inactive
COc1ccc(NC(=S)NN2C(C)CCCC2C)cc1 (stereo not drawn)	none
Cc1cc(C(=O)N/N=C/c2cccnc2)n[nH]1	PLCg1 inh 10 | PLCg1 ctr inactive | PLCbeta3 conf inactive
COc1ccc(-n2c(SCC(=O)Nc3cc(C)on3)nc3c([nH]c4ccccc43)c2=O)cc1	none
CCc1ccc(NC(=O)c2cccc(NC3=NC4CS(=O)(=O)CC4S3)c2)cc1 (stereo not drawn)	none
CN(C)C(=O)CCc1nc(-c2ccc(C(C)(C)C)cc2)no1	PLCg1 inh 12 | PLCg1 ctr inactive | PLCbeta3 conf inactive
O=C(NC1CCS(=O)(=O)C1)c1ccc(N2CCCCC2)c([N+](=O)[O-])c1 (stereo not drawn)	none
